Published values gathered from unrelated publications.
Lines come from different studies, so protocols differ.
Target: Bone morphogenetic protein receptor type-1B (BMPR1B, Homo sapiens, UniProt O00238)

O=C1CCc2cc(Nc3cc(OC4CCOCC4)c([N+](=O)[O-])cc3Cl)ccc2N1
remaining binding (cell-free assay; competition with immobilised ligand; 1 µM): 87%

O=C(NCC1CCOCC1)c1n[nH]cc1NC(=O)c1c(F)cccc1F
remaining binding (binding; competition with immobilised ligand; 1 µM): 90%

N[C@H]1CCN(c2nccc(-c3cnn4ncccc34)n2)C1
remaining binding (binding; 1 µM): 100%

O=C(c1ccc(Nc2ncc(Cl)c(-c3cc4ccccc4s3)n2)cc1)N1CCC(N2CCCC2)CC1
remaining binding (binding; competition with immobilised ligand; 1 µM): 62%

CN(CCCC(F)(F)F)c1nccc(-c2cnn3ncccc23)n1
remaining binding (binding; 1 µM): 93%

C=CC(=O)N1CCC(C(=O)NCC(=O)N2CCN(c3nc(-c4cnc(N)nc4C(F)F)nc(N4CCOCC4)n3)CC2)CC1
remaining binding (binding; competition with immobilised ligand; 1 µM): 64%

O=C(NCCCN1CCOCC1)c1ccc(Nc2ncc(Cl)c(-c3ccc(Cl)s3)n2)cc1
remaining binding (binding; competition with immobilised ligand; 1 µM): 56%

CSc1cccnc1N1CCN(Cc2nc3ccccc3[nH]2)CC1
remaining binding (cell-free assay; competition with immobilised ligand; 1 µM): 80%

C[C@@H](c1ccc(-n2cnc3c(N)ncnc32)cc1)N1CCc2nn(C)c(Cc3ccccc3)c2C1=O
remaining binding (binding; competition with immobilised ligand; 0.1 µM): 84%

O=C(NCc1ncc(C(F)(F)F)cc1Cl)c1ccc2c(c1)C1(CCS(=O)(=O)CC1)[C@H](C1CC1)N2S(=O)(=O)c1ccc(F)cc1
remaining binding (cell-free assay; competition with immobilised ligand; 1 µM): 93%

Cc1cnn2ncc(-c3ccnc(N(C)C)n3)c2c1
remaining binding (binding; 1 µM): 67%

CCN1CCN(Cc2ccc(C(=O)Nc3ccc(C)c(Oc4ccc5c(c4)CC(=O)N5)c3)cc2C(F)(F)F)CC1
remaining binding (binding; competition with immobilised ligand; 1 µM): 100%

COc1ncc2cc3ccccc3nc2c1C#N
remaining binding (cell-free assay; competition with immobilised ligand; 5 µM): 89%

COCCOc1nc(-c2ccc(Cl)nc2)nc2c1CN(C(=O)c1ncn3ccccc13)CC2
remaining binding (cell-free assay; competition with immobilised ligand; 0.1 µM): 100%

CNC(=O)[C@@H]1CC[C@@H](n2c(-c3ccc4cnccc4c3)nc3ccc(C(=O)NCc4cccc(C(N)=O)c4)cc32)C1
remaining binding (binding; competition with immobilised ligand; 1 µM): 80%

c1cnn2ncc(-c3ccnc(N4CCC45COC5)n3)c2c1
remaining binding (binding; 1 µM): 52%

O=c1nc(-c2ccccn2)sc2ccccc12
remaining binding (cell-free assay; competition with immobilised ligand; 1 µM): 75%

Cc1cnc(Nc2ccc(C(=O)N3CCC(N4CCCC4)CC3)cc2)nc1-c1cc2ccccc2s1
remaining binding (binding; competition with immobilised ligand; 1 µM): 26%

CNC(=O)Nc1ccc2c(c1)[C@@]1(CC2)OC(=O)N(CC(=O)N(Cc2ccc(F)cc2)[C@@H](C)C(F)(F)F)C1=O
remaining binding (cell-free assay; competition with immobilised ligand; 1 µM): 100%

COc1ccnn2ncc(-c3ccnc(N(C)C)n3)c12
remaining binding (binding; 1 µM): 51%

CCCCN(CCCC)C(=O)CN1C[C@H](c2cc(OC)c3c(c2)OCO3)[C@@H](C(=O)O)[C@@H]1CC(C)(C)CCC
remaining binding (cell-free assay; competition with immobilised ligand; 1 µM): 59%

F[C@@H]1CCN(c2nccc(-c3cnn4ncccc34)n2)C1
remaining binding (binding; 1 µM): 72%
